# Laboratory results taken from paper PMC6415796 (Nano letters, 2015).
# Entries after “also recorded” stand apart in the source; their conditions may differ. Strand notation (5' to 3'): a small letter for the sugar, then the base; units joined by * are phosphorothioate-linked, units joined directly phosphodiester-linked; [ ] holds rarer units or linkages, { } end groups; capitals alone tell only the bases. [tcDNA-N] = tricyclo-DNA nucleotide (N: the base); m = 2'-O-methyl
# Legend:
# [1] = DLS after incubation with physiological albumin solution; assay type: physicochemical; conditions: equal volume BSA 4.25 g/dL in PBS, 1 h at 37 °C, diluted 10x before DLS
# [2] = DLS analysis of ASOs in PBS; assay type: physicochemical; conditions: 1 mM ASO in PBS, each measured 3 times
# [3] = system: Differentiated C2C12 cells; test: Uptake of FITC-labelled ASOs with SR ligands; assay type: cell-based, murine; conditions: ligand pretreatment 1 h, then FITC-ASO 200 nM for 4 h
# In short: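 C2C12 cells were grown in DMEM with 10% FBS, then differentiated 3-4 days in DMEM with 2% horse serum (2.5x10⁴/cm²). Cells were pretreated 1 h with scavenger-receptor ligands or control polyanions at 100 μg/ml. They were then given FITC-2'OMePS or FITC-tcDNA (200 nM) for 4 h, washed, and methanol-fixed (-20 °C, 10 min). Mean fluorescence intensity came from microscopy images; one-way ANOVA, mean ± SEM.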
# SCARA1 = molecular target: T1, SCARA1 (Mus musculus, UniProt P30204); test: Dmd exon 23 skipping; assay type: in vivo, mice; conditions: 10 mg/kg intravenous, 1 week, n=4, qPCR
# T1 sequence (P30204 1-351 limits assumed): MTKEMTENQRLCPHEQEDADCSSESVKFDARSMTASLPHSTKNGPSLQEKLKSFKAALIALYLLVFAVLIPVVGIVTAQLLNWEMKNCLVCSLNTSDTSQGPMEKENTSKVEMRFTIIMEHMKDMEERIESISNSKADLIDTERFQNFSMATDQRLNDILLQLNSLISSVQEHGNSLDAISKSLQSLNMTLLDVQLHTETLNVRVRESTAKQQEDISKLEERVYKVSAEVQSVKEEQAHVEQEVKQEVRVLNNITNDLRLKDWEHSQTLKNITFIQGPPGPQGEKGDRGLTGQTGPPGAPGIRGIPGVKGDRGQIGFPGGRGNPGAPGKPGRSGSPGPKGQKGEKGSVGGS
# In short: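 SCARA1-/- and C57BL/6 mice (14 months old, n = 4) received 10 mg/kg peptide–PMO conjugate in 0.9% saline via tail vein. After one week, tibialis anterior, diaphragm and heart were snap-frozen. Multiplex Taqman qPCR on 25 ng cDNA used FAM primers spanning exon 20-21 and HEX primers spanning exon 23-24. Skipping percentage came from normalising exon 23-24 to exon 20-21 amplification.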
# [4] = TEM visualization of self-assembled nanoparticles; assay type: physicochemical; conditions: Fig. S3
# [5] = system: class A scavenger receptor subtypes (SCARAs); test: PPMO splice-switching activity; assay type: cell-based, murine; conditions: for Effect of SR ligand or control on splice-switching activity of PPMO: differentiated C2C12, ligand 50 μg/ml for 1 h before PPMO 500 nM for 4 h in Opti-MEM, then 20 h, nested RT-PCR
# [6] = Zeta potential measurement; assay type: physicochemical
# [7] = Uptake and activity comparison of fluorescently labelled ASOs; assay type: cell-based; conditions: Fig. S4
# [8] = Critical micelle concentration by dye micellization method; assay type: physicochemical; conditions: eosin Y 0.019 mM, absorbance at 542 nm, rounded value
substance,measurement,setting,value
"2’OMe: 2’Omethyl phosphorothioate ASO 5’- GGCCAAACCUCGGCUUACCU-3’, synthesized by IDT (antisense mG*mG*mC*mC*mA*mA*mA*mC*mC*mU*mC*mG*mG*mC*mU*mU*mA*mC*mC*mU)",DLS particulate peaks in albumin model,[1],failed to do so
same,DLS population profile (peaks),[2],predominant peak was of singular molecules
same,DLS size of predominant peak (singular molecules),[2],around 2 nm
same,Uptake in the presence of fucoidin and dextran sulfates,[3],only partially inhibited
RXRRBRRXR YQFLI RXRBRXRB [Pip6a-PMO],"Exon 23-skipping activity in SCARA1 knock-out versus wild-type mice, diaphragm",SCARA1,significantly reduced
same,"Exon 23-skipping activity in SCARA1 knock-out versus wild-type mice, heart",SCARA1,significantly reduced
same,Nanoparticle formation and relative size by TEM,[4],spontaneously forms nanoparticles; also recorded: smaller than B-PMO nanoparticles
same,Uptake in the presence of SR ligands,[5]; Fig. S3,significantly inhibited
RXRRBRRXRRBRXB [PPMO],DLS particulate peaks in albumin model,[1],high intensity particulate peaks
same,Zeta potential,[6]; in PBS,-1.21 ± 0.63
same,Zeta potential,[6]; in serum-free medium,-3.48 ±2.31
same,Zeta potential,[6]; in water,10 ± 2.70
same,DLS population profile (peaks),[2],"two peaks, one for singular molecules and one representing a particulate population"
same,Extent of uptake relative to other chemistries,[7],several folds higher uptake than the other two chemistries
same,Critical micelle concentration (CMC),[8],about 1.4 μM
chondroitin sulfate,Effect of SR ligand or control on splice-switching activity of PPMO,[5],no effect
dextran sulfate,Effect of SR ligand or control on splice-switching activity of PPMO,[5],completely inhibited
fucoidin sulfate,Effect of SR ligand or control on splice-switching activity of PPMO,[5],completely inhibited
"tcDNA: phosphorothioated tricyclo DNA 5’-AACCTCGGCTTACCT-3’, synthesized by SYNTHENA (all [tcDNA-N], all phosphorothioate, methylation of C not given here)",Extent of uptake relative to other chemistries,[7],significantly higher than that of 2’OMe
